# Screening data deposited in PubChem by Sanford-Burnham Center for Chemical Genomics.
# Apaf1 activ – activates human Apaf-1 apoptosome | O14727 | Apaf-1 apoptosome caspase-3 activation, DEVD-Rh110 fluorescence; active compounds read low | activity change, negative = activation, % at 20 µM | 0.31% of 330,000 active;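 active means activity change at or below -40% at 20 µM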
#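 Assay system – biochemical Apaf-1 apoptosome reconstitution · Medium – 20 mM HEPES buffer, pH 7.5, containing CHAPS and BSA · Incubation – 30 min preincubation, 50 min reaction, room temperature · Measured by – Caspase-3-released Rh110 fluorescence, 540 nm emission, 480 nm excitation · Read-out – Caspase-3 cleavage activity downstream of Apaf-1 activation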
# Rh110 act interf – counter-screen for Apaf-1 activators: fluorescence interference | shares compounds with Apaf1 activ | Rh110 fluorescence interference, quenched caspase reaction, Ex480/Em540 | fluorescence interference (activity change), % at 20 µM, hits read low | 980 tested, under 10 active | AID 504616;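 active means mean activity change at or below -40% when tested at 20 µM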
# Apaf-1 act conf2 – Apaf-1 (human) activation, single-dose confirmed; 5% of 980 active; activity change, negative = activation, % at 20 µM; reconstituted apoptosome caspase-3 activity, DEVD-Rh110 fluorescence; active compounds read low; shares compounds with Apaf1 activ;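 active means mean activity change at or below -40%, meaning activation of 40% or more, at 20 µM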
# Hits are given with their value; - = inactive. The list is a sample of the results.
SMILES,Apaf1 activ,others
O=c1[nH]c2ccccc2n1C1CCN(CCCC(c2ccc(F)cc2)c2ccc(F)cc2)CC1,-,
Cc1ccc(C[n+]2c(-c3ccc(C)cc3)cc(-c3ccc(C)cc3)cc2-c2ccc(C)cc2)cc1,-,
CCOC(=O)c1c(NS(=O)(=O)c2ccccc2)n(CCCOC)c2nc3ccccc3nc12,-,
c1cncc(C2Nc3cccc4cccc(c34)N2)c1,-,
COCCNC(=O)c1c(NC(=O)c2ccc(Br)o2)n(Cc2ccccc2)c2nc3ccccc3nc12,-,
CCCCCCCSc1cc(OC)c(CCN(C)C)cc1OC,-,
CCCCCn1c(NC(=O)c2ccco2)c(C(=O)OCC)c2nc3ccccc3nc21,-,
CCN(CC)c1ccc(N=Cc2c(O)n(-c3cc(OC)ccc3OC)c(=O)[nH]c2=O)cc1,-,
CNCCc1nc(N)n[nH]1,-74,Rh110 act interf=-;Apaf-1 act conf2=-
CCCNC1=C(C)C(=O)C2=C(C1=O)C(COC(N)=O)[C@]1(OC)C3NC3CN21 (stereo partly specified),-,
C[N+]1(C)[C@@H]2CC[C@H]1CC(OC(=O)[C@@H](CO)c1ccccc1)C2 (stereo partly specified),-,
CCCOC(=O)c1ccc(-[n+]2c(-c3ccccc3)cc(-c3ccccc3)cc2-c2ccccc2)cc1,-,
CC[C@@H]1C(=O)OC[C@@H]1Cc1cncn1C,-,
Nc1cncc(C(=O)O)c1,-,
CCOC(=O)C(O)(c1ccc(N(C)C(=O)c2ccc(Cl)c(Cl)c2)cc1)C(F)(F)F (stereo unspecified),-190,Rh110 act interf=-;Apaf-1 act conf2=-
CCOc1ccc(Cl)cc1CNCCc1ccc(F)cc1,-44,Rh110 act interf=-;Apaf-1 act conf2=-
c1ccc(-c2[nH]c[n+](CC3CO3)c2-c2ccccc2)cc1 (stereo unspecified),-,
O=c1cc(C2CCNCC2)[nH][nH]1,-,
C=CCn1c(O)c(C(C)=Nc2ccc(C(=O)O)cc2)c(=O)[nH]c1=O,-77,Rh110 act interf=-;Apaf-1 act conf2=-
CNc1ccc2nc3ccccc3[n+](C)c2c1,-,
Nc1c(C(=O)NC2CCCC2)c2nc3ccccc3nc2n1CC1CCCO1 (stereo unspecified),-,
CCN(CCO)c1ccc(N=Cc2c(O)n(C)c(=S)[nH]c2=O)cc1,-,
Clc1ccc(C(c2ccc(Cl)cc2)n2cc[n+](CC(OCc3ccc(Cl)cc3Cl)c3ccc(Cl)cc3Cl)c2)cc1 (stereo unspecified),-,
Cc1c(C(=O)Nc2ccccc2)cc(-c2ccccc2)n1CCCN1CCOCC1,-201,Rh110 act interf=-;Apaf-1 act conf2=-
NC(N)=N/N=C/c1ccc(N(c2ccccc2)c2ccccc2)cc1,-,
